# Measured values reported in PubChem BioAssay AID588478 (ICCB-Longwood Screening Facility, Harvard Medical School, 2011).
# In all, about 330,000 compounds went through this assay and about 1,100 (0.33%) were called active. The full list was thinned out, with actives kept by preference. Values without a mark were called inactive.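 The calls were made as follows: active = mean inhibition over replicate wells above about 20% (limit read from the data); inactive = the rest.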
# Target: Ubiquitin carboxyl-terminal hydrolase isozyme L5 (Homo sapiens) (UniProt Q9Y5K5)
# Experiment: proteasome-bound UCH37 DUB activity blockers – biochemical, Ub-AMC cleavage, fluorescence, primary screen (AID 588478);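 also: 0% = compound-free wells with enzyme and 100% = wells lacking proteasome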
# Details: purified proteasome/UCH37, Ub-AMC cleavage fluorescence; stronger effect = higher value; concentration not given here
# Procedure, shortened: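 system = Proteasome-associated human UCH37 deubiquitinase | amount = 0.15 nM proteasome as dispensed | medium = pH 7.4 Tris-HCl (50 mM) with ovalbumin, ATP-MgCl2, DTT | incubation = 30 min preincubation with enzyme, 25 min cleavage at room temperature | detection = AMC fluorescence 355/460 nm | read-out basis = percent inhibition | controls = no-proteasome and no-compound wells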
# Sequence of Ubiquitin carboxyl-terminal hydrolase isozyme L5 (Homo sapiens) (Q9Y5K5 whole entry, looked up): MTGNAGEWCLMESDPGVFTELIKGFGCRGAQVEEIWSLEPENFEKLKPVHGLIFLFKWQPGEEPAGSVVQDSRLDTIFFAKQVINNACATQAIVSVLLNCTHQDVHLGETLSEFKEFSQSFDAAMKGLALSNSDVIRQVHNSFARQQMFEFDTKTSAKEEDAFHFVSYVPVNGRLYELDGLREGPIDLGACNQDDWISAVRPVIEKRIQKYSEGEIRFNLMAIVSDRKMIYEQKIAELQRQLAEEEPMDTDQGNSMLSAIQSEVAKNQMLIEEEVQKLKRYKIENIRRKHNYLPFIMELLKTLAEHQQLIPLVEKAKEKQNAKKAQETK
row,SMILES,inhibition
1,COc1ccc(C(=O)OCC(=O)Nc2ccc3[nH]c(=O)[nH]c3c2)c(OC)c1OC,0.187%
2,CCN1C[C@@H]2[C@@H]3C(=O)N(Cc4ccccc4)C(=O)[C@@H]3[C@](Cc3ccccc3)(C(=O)OC)N2C1=NC1CCCCC1,-0.224%
3,Cc1cc(C)nc(SCC(=O)N(C)C)n1,4.9%
4,CCN1C[C@@H]2[C@@H]3C(=O)N(Cc4ccccc4)C(=O)[C@@H]3[C@](C)(C1=O)N2C(=O)c1ccc(C(C)(C)C)cc1,28.4% (active)
5,O=C(NC1CCCC1)C(c1ccc(N2CCOCC2)cc1)N(C(=O)c1ccco1)c1ccccc1F (configuration not stated),38.4% (active)
6,CCC(=NNC(=O)Cc1ccc(Br)cc1)c1cccs1,0.706%
7,CC(=NNc1cc(N2CCOCC2)ncn1)c1ccccc1,2.94%
8,O=C(c1ccc2c(c1)OCO2)N1CCN(C(=O)c2ccco2)CC1,0.962%
9,N#CC(=C(O)CCl)c1nnc2n1CCCCC2,31.4% (active)
10,COc1cccc(/C=C/C(=O)OCC(=O)N2CCN(c3ccccc3)CC2)c1,-11.1%
11,Nc1nnnn1CC(=O)NN=Cc1cc([N+](=O)[O-])ccc1Cl,4.32%
12,Nc1nnnn1N=Cc1cc(Cl)ccc1O,-10.7%
13,CC(=NNC(=O)c1cccs1)c1ccc(NC(=O)COc2ccc(Cl)cc2)cc1,-42%
14,COc1ccc(C(C)=NNc2ccc(C(=O)O)cc2)cc1OC,12.1%
15,CC(CC(=O)Nc1cc(C)ccn1)=NNC(=O)c1cccc(C)c1O,-6.85%
16,CCN(CC)CCn1c2ccc(Cl)cc2c2nc(C)sc21,7.52%

row,SMILES,inhibition
1,CCS(=O)(=O)C1=NSC2=NC(=O)/C(=C\c3cc(C)n(-c4cccc(OC)c4)c3C)C(=N)N21,-8.8%
2,Cc1oc(N=Cc2cccc([N+](=O)[O-])c2)c(C#N)c1C,4.11%
3,Cc1ccc(S(=O)(=O)N=C2C=C(Sc3ncn[nH]3)C(=O)c3ccccc32)cc1,63.7% (active)
4,CCOC(=O)c1c(C)nc(-c2ccccc2)nc1NC(=O)C(C)C,2.52%
5,CCOc1ccc(C=NNC(=O)CN2CCCCC2)cc1OCC,4.23%
6,Cc1onc(C(=O)NN)c1C(=O)N1CCN(C(c2ccccc2)c2ccccc2)CC1,1.47%
7,N#CCC(=O)NN=Cc1cn(Cc2cccc3ccccc23)c2ccccc12,1.26%
8,Cc1ccc(C=NNC(=O)CSc2nc3ccccc3c(=O)n2-c2ccccc2)s1,4.54%
9,CC(=NNC(=O)c1ccc2c(c1)OCO2)c1ccc(O)cc1,3.15%
10,O=C(NN=Cc1cccs1)c1cc(-c2ccc(Cl)s2)[nH]n1,4.08%
11,Cc1ccc(Cn2nnc3c(=O)[nH]c(C4CCN(S(=O)(=O)/C=C/c5ccccc5)CC4)nc32)cc1,0.769%
12,O=C(NN=Cc1ccco1)c1cc(=O)[nH]c2ccccc12,7.58%
13,Cc1cc(/C=C2/C(=N)N3C(=NC2=O)SN=C3S(C)(=O)=O)c(C)n1-c1ccccc1,33.8% (active)
14,O=[N+]([O-])c1ccc(N(CCO)Cc2ccccc2)c([N+](=O)[O-])c1,6.59%
15,Cc1ccc(-c2csc(N3CCN(c4cc5c(cc4Cl)nc(-c4ccncc4)n5CCOCCO)CC3)n2)cc1,-1.15%
16,COc1cc(NC(=O)COC(=O)c2ccc([N+](=O)[O-])s2)cc(OC)c1OC,70.6% (active)
